# Test results from ChEMBL document CHEMBL4842318, “A γ-lactam siderophore antibiotic effective against multidrug-resistant Pseudomonas aeruginosa, Klebsiella pneumoniae, and Acinetobacter spp” (Eur J Med Chem, 2021).
# Key:
# Acinetobacter baumannii [1] = experiment: Antibacterial activity against carbapenem resistant Acinetobacter baumannii isolate PR-319 assessed as bacterial growth inhibition by microdilution method; assay type: functional
# Procedure, shortened: (§1)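 Broth microdilution in Chelex-treated, iron-depleted cation-adjusted Mueller-Hinton broth, following the protocol used for siderophore-containing antibiotics; inoculum lowered to 6 × 10^4 cfu/mL; MIC read as growth inhibition, in μg/mL.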
# Acinetobacter baumannii [2] = experiment: Antibacterial activity against carbapenem resistant Acinetobacter baumannii isolate PR-325 assessed as bacterial growth inhibition by microdilution method; assay type: functional; procedure, shortened: as §1
# Acinetobacter baumannii [3] = experiment: Antibacterial activity against carbapenem resistant Acinetobacter baumannii isolate PR-401 assessed as bacterial growth inhibition by microdilution method; assay type: functional; procedure, shortened: as §1
# Acinetobacter baumannii [4] = experiment: Antibacterial activity against carbapenem resistant Acinetobacter baumannii isolate PR-459 assessed as bacterial growth inhibition by microdilution method; assay type: functional; procedure, shortened: as §1
# [5] = Antibacterial activity against carbapenem susceptible Acinetobacter nosocomialis isolate PR-412 assessed as bacterial growth inhibition by microdilution method; assay type: functional
# Procedure, shortened: (§2)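 Broth microdilution MIC in iron-depleted (Chelex resin-treated) cation-adjusted Mueller-Hinton broth, following the protocol used for siderophore-containing antibiotics. Inoculum was lowered to 6 × 10^4 cfu/mL.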
# [6] = Antibacterial activity against carbapenem susceptible Acinetobacter nosocomialis isolate PR-491 assessed as bacterial growth inhibition by microdilution method; assay type: functional; procedure, shortened: as §2
# Acinetobacter baumannii [7] = experiment: Antibacterial activity against carbapenem resistant Acinetobacter baumannii isolate PR-314 assessed as inhibition of bacterial growth at 1:1 compound to sulbactam concentration by microdilution method; assay type: functional
# Procedure, shortened: (§3)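 Iron-depleted (Chelex-treated) cation-adjusted Mueller-Hinton broth microdilution; inoculum 6 × 10^4 cfu/mL. Test agent and sulbactam mixed 1:1 by mass and serially 2-fold diluted together. MIC in μg/mL.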
# Acinetobacter baumannii [8] = experiment: Antibacterial activity against carbapenem resistant Acinetobacter baumannii isolate PR-319 assessed as inhibition of bacterial growth at 1:1 compound to sulbactam concentration by microdilution method; assay type: functional; procedure, shortened: as §3
# Acinetobacter baumannii [9] = experiment: Antibacterial activity against carbapenem resistant Acinetobacter baumannii isolate PR-345 assessed as inhibition of bacterial growth at 1:1 compound to sulbactam concentration by microdilution method; assay type: functional; procedure, shortened: as §3
# Acinetobacter baumannii [10] = experiment: Antibacterial activity against carbapenem resistant Acinetobacter baumannii isolate PR-351 assessed as inhibition of bacterial growth at 1:1 compound to sulbactam concentration by microdilution method; assay type: functional; procedure, shortened: as §3
# Acinetobacter baumannii [11] = experiment: Antibacterial activity against carbapenem resistant Acinetobacter baumannii isolate PR-380 assessed as inhibition of bacterial growth at 1:1 compound to sulbactam concentration by microdilution method; assay type: functional; procedure, shortened: as §3
# Acinetobacter baumannii [12] = experiment: Antibacterial activity against carbapenem resistant Acinetobacter baumannii isolate PR-399 assessed as inhibition of bacterial growth at 1:1 compound to sulbactam concentration by microdilution method; assay type: functional; procedure, shortened: as §3
# [13] = Antibacterial activity against carbapenem susceptible Acinetobacter nosocomialis isolate PR-362 assessed as inhibition of bacterial growth at 1:1 compound to sulbactam concentration by microdilution method; assay type: functional
# Procedure, shortened: (§4)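 Broth microdilution MIC in Chelex-treated, iron-depleted cation-adjusted Mueller-Hinton broth, inoculum 6 × 10^4 cfu/mL. Compound and sulbactam combined 1:1 by mass in a 2-fold dilution series.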
# Acinetobacter baumannii [14] = experiment: Antibacterial activity against carbapenem susceptible Acinetobacter baumannii isolate PR-478 assessed as inhibition of bacterial growth at 1:1 compound to sulbactam concentration by microdilution method; assay type: functional; procedure, shortened: as §4
# Acinetobacter baumannii [15] = experiment: Antibacterial activity against carbapenem resistant Acinetobacter baumannii isolate PR-314 assessed as inhibition of bacterial growth in presence of 20 ug/ml sulbactam by microdilution method; assay type: functional; conditions: dose 20 µg/ml
# Acinetobacter baumannii [16] = experiment: Antibacterial activity against carbapenem resistant Acinetobacter baumannii isolate PR-319 assessed as inhibition of bacterial growth in presence of 20 ug/ml sulbactam by microdilution method; assay type: functional; conditions: dose 20 µg/ml
# Acinetobacter baumannii [17] = experiment: Antibacterial activity against carbapenem resistant Acinetobacter baumannii isolate PR-401 assessed as inhibition of bacterial growth in presence of 20 ug/ml sulbactam by microdilution method; assay type: functional; conditions: dose 20 µg/ml
# Acinetobacter baumannii [18] = experiment: Antibacterial activity against carbapenem resistant Acinetobacter baumannii isolate PR-482 assessed as inhibition of bacterial growth in presence of 20 ug/ml sulbactam by microdilution method; assay type: functional; conditions: dose 20 µg/ml; procedure, shortened: as §2
# [19] = Antibacterial activity against carbapenem susceptible Acinetobacter nosocomialis isolate PR-365 assessed as inhibition of bacterial growth in presence of 20 ug/ml sulbactam by microdilution method; assay type: functional; conditions: dose 20 µg/ml
# Procedure, shortened: (§5)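 MIC by broth microdilution using iron-depleted (Chelex-treated) cation-adjusted Mueller-Hinton broth and 6 × 10^4 cfu/mL inoculum. Compound serially diluted with sulbactam held constant at 20 μg/mL.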
# [20] = Antibacterial activity against carbapenem susceptible Acinetobacter nosocomialis isolate PR-412 assessed as inhibition of bacterial growth in presence of 20 ug/ml sulbactam by microdilution method; assay type: functional; conditions: dose 20 µg/ml; procedure, shortened: as §5
# Acinetobacter baumannii [21] = experiment: Antibacterial activity against carbapenem susceptible Acinetobacter baumannii isolate PR-452 assessed as inhibition of bacterial growth in presence of 20 ug/ml sulbactam by microdilution method; assay type: functional; conditions: dose 20 µg/ml; procedure, shortened: as §5
# [22] = Solubility of compound in pH 7.5 phosphate buffer by nephelometry; assay type: physicochemical
# [23] = Permeability in human Caco-2 cells; assay type: ADME, cell-based
# CYP2C8 = molecular target: T1, CYP2C8 (Homo sapiens, UniProt P10632); experiment: Inhibition of CYP2C8 (unknown origin) at 100 uM; assay type: ADME
# T1 sequence (P10632 whole entry): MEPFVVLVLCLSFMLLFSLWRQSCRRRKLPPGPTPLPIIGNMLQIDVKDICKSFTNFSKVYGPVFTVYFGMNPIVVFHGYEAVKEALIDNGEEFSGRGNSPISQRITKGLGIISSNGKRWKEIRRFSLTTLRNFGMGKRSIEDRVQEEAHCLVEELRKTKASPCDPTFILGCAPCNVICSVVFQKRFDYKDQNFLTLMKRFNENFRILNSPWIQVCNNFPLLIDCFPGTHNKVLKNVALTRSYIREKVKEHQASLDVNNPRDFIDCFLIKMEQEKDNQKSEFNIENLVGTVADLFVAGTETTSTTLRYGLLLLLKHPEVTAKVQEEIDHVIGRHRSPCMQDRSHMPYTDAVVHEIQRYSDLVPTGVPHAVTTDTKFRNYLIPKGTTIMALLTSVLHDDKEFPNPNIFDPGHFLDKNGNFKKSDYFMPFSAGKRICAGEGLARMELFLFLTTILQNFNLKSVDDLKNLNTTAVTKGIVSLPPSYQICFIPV
# Hepatocyte = experiment: Cytotoxicity against human hepatocytes at 100 uM; assay type: cell-based
# Pseudomonas aeruginosa [24] = experiment: Antibacterial activity against wild type Pseudomonas aeruginosa isolate PR-672 assessed as inhibition of bacterial growth by microdilution method; assay type: functional; procedure, shortened: as §2
# Pseudomonas aeruginosa [25] = experiment: Antibacterial activity against wild type Pseudomonas aeruginosa isolate PR-668 leucine at 533 residue assessed as inhibition of bacterial growth by microdilution method; assay type: functional; procedure, shortened: as §2
# [26] = Plasma concentration in SC dosed CD-1 mouse treated four times at 6 hrs interval measured after 0.5 hrs; assay type: ADME, organism-based
# Procedure, shortened: (§6)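 CD-1 mice dosed SC at 50 mg/kg. Plasma sampled at 0.167 to 24 h, three individual mice per time point, reported as mean and SD in ng/mL.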
# [27] = Plasma concentration in SC dosed CD-1 mouse treated four times at 6 hrs interval measured after 24 hrs; assay type: ADME, organism-based; procedure, shortened: as §6
# [28] = Plasma protein binding in mouse; conditions: read-out: PPB (converted)
# Acinetobacter baumannii [29] = experiment: Antibacterial activity against carbapenem susceptible Acinetobacter baumannii isolate PR-340 assessed as inhibition of bacterial growth at 1:1 compound to sulbactam concentration by microdilution method
smiles,measurement,setting,value
CC(C)(O/N=C(\C(=O)N[C@H]1CN2CC(C(=O)NCCN3C(=O)c4cc(O)c(O)cc4C3=O)=C(C(=O)O)N2C1=O)c1nc(N)sc1Cl)C(=O)O,MIC,Acinetobacter baumannii [1],> 16 µg/mL
same,MIC,Acinetobacter baumannii [2],> 16 µg/mL
same,MIC,Acinetobacter baumannii [3],> 16 µg/mL
same,MIC,Acinetobacter baumannii [4],16 µg/mL
same,MIC,[5],> 16 µg/mL
same,MIC,[6],> 16 µg/mL
same,MIC,Acinetobacter baumannii [7],4 µg/mL
same,MIC,Acinetobacter baumannii [8],4 µg/mL
same,MIC,Acinetobacter baumannii [9],16 µg/mL
same,MIC,Acinetobacter baumannii [10],16 µg/mL
same,MIC,Acinetobacter baumannii [11],16 µg/mL
same,MIC,Acinetobacter baumannii [12],16 µg/mL
same,MIC,[13],≤ 0.25 µg/mL
same,MIC,Acinetobacter baumannii [14],1 µg/mL
same,MIC,Acinetobacter baumannii [15],≤ 0.25 µg/mL
same,MIC,Acinetobacter baumannii [16],0.5 µg/mL
same,MIC,Acinetobacter baumannii [17],≤ 0.25 µg/mL
same,MIC,Acinetobacter baumannii [18],≤ 0.25 µg/mL
same,MIC,[19],≤ 0.25 µg/mL
same,MIC,[20],≤ 0.25 µg/mL
same,MIC,Acinetobacter baumannii [21],≤ 0.25 µg/mL
same,solubility kinetic,[22],> 100 µM
same,permeability,[23],Impermeable
same,inhibition at 100 µM,CYP2C8,50%
same,Activity,Hepatocyte,Non-Toxic
same,MIC,Pseudomonas aeruginosa [24],≤ 0.25 µg/mL
same,MIC,Pseudomonas aeruginosa [25],> 16 µg/mL
same,concentration at 0.5 h,[26],16200 ng/mL
same,concentration at 24 h,[27],601 ng/mL
same,fraction unbound,[28],0.06
same,MIC,Acinetobacter baumannii [29],1 µg/mL
